The results in this text go back to ChEMBL document CHEMBL3044619, “Natural fungicides from Ruta graveolens L. leaves, including a new quinolone alkaloid” (J Agric Food Chem, 2003).

Structures are written as SMILES. Calls of active or inactive are those of the source. No cut-off for these calls is given here.

For experiment [1], the system named is Colletotrichum fragariae. The experiment is described as follows: Antifungal activity against Colletotrichum fragariae assessed as growth inhibition at 30 to 300 uM after 48 hr by microplate photometric analysis. It counts as functional. A digest of the protocol: (§1)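 96-well broth microdilution on conidia from 7–10-day PDA cultures of isolates from strawberry, grape or orchid. Conidia were in RPMI buffered with 0.165 M MOPS (pH 7). Ethanol stocks were diluted to final 30, 100 and 300 µM, with duplicate wells and compound-only blanks. Plates were incubated at 24 ± 2 °C under a 12-h photoperiod and read at A620 after 48 h. Results are % change versus untreated conidia controls, split-plot design run twice (n = 4).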

The test system of experiment [2] is Botrytis cinerea. The experiment is described as follows: Antifungal activity against Botryotinia fuckeliana assessed as growth inhibition at 30 to 300 uM after 48 hr by microplate photometric analysis. It counts as functional, organism-based. A digest of the protocol: as §1
The subject of experiment [3] is Diaporthe ampelina. The experiment is described as follows: Antifungal activity against Diaporthe ampelina assessed as growth inhibition at 30 uM after 120 hr by microplate photometric analysis. It counts as functional, organism-based. A digest of the protocol: (§2)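 P. viticola was isolated from grape, and its conidia were harvested from 7–10-day PDA cultures, filtered and adjusted photometrically to 1.0 × 10^6/mL. Growth was run in RPMI broth buffered with 0.165 M MOPS (pH 7) at final 30, 100 or 300 µM (120 mM stocks in 95% ethanol), with duplicate wells, at 24 ± 2 °C under a 12-h photoperiod. A620 was read at 120 h and expressed relative to untreated conidia controls.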

In experiment [4] the test system is Colletotrichum gloeosporioides. The experiment is described as follows: Antifungal activity against Colletotrichum gloeosporioides assessed as growth inhibition at 100 uM after 48 hr by microplate photometric analysis. Type of experiment: functional. Particulars: read-out: GI. The procedure, abridged:
as §1

Experiment [5] concerns Phomopsis obscurans. The experiment is described as follows: Antifungal activity against Phomopsis obscurans assessed as growth inhibition at 30 uM after 120 hr by microplate photometric analysis. The conditions noted are these: Paraphomopsis obscurans, read-out: GI. Type of experiment: functional. The procedure, abridged:
(§3)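 Phomopsis conidia, from strawberry or grape isolates grown 7–10 days on PDA, were tested in RPMI/0.165 M MOPS (pH 7) microtiter wells. Ethanol stocks were diluted to final 30, 100 and 300 µM, with duplicate wells and compound-only blanks. Incubation was at 24 ± 2 °C under a 12-h photoperiod, with A620 read at 120 h because germination is slow. Results are % change versus untreated conidia controls, run twice in time (n = 4).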

Experiment [6] relates to Colletotrichum acutatum. The experiment is described as follows: Antifungal activity against Colletotrichum acutatum assessed as growth inhibition at 300 uM after 48 hr by microplate photometric analysis. It counts as functional. Particulars: read-out: GI. The procedure, abridged:
as §1

The subject of experiment [7] is Phomopsis obscurans. The experiment is described as follows: Antifungal activity against Phomopsis obscurans assessed as growth inhibition at 300 uM after 120 hr by microplate photometric analysis. Type of experiment: functional. Particulars: Paraphomopsis obscurans; for inhibition of growth at 300 µM: read-out: GI. A digest of the protocol:
as §3

Experiment [8] deals with Botrytis cinerea. The experiment is described as follows: Stimulation of Botryotinia fuckeliana growth at 30 uM after 48 hr by microplate photometric analysis. Type of experiment: functional, organism-based. The procedure, abridged: (§4)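 Conidia came from 7–10-day PDA cultures (24 ± 2 °C, 12-h photoperiod) and were filtered and adjusted photometrically to 1.0 × 10^6/mL. B. cinerea was isolated from grape, C. gloeosporioides from strawberry and F. oxysporum from orchid. Growth was run in MOPS-buffered RPMI (0.165 M, pH 7) at final 30, 100 or 300 µM from 120 mM ethanol stocks, with duplicate wells, and read as A620 at 48 h. Results are % of untreated growth.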

Experiment [9] has as its system Fusarium oxysporum. The experiment is described as follows: Antifungal activity against Fusarium oxysporum assessed as growth inhibition at 300 uM after 48 hr by microplate photometric analysis. It counts as functional. The conditions noted are these: read-out: GI. A digest of the protocol: as §1
Experiment [10] has as its system Phomopsis obscurans. The experiment is described as follows: Antifungal activity against Phomopsis obscurans assessed as growth inhibition at 100 uM after 120 hr by microplate photometric analysis. Type of experiment: functional. Particulars: Paraphomopsis obscurans, read-out: GI. A digest of the protocol:
as §3

In experiment [11] the test system is Botrytis cinerea. The experiment is described as follows: Antifungal activity against Botryotinia fuckeliana assessed as growth inhibition at 300 uM after 48 hr by microplate photometric analysis. Type of experiment: functional, organism-based. The procedure, abridged:
as §4

Experiment [12] concerns Phomopsis obscurans. The experiment is described as follows: Stimulation of Phomopsis obscurans growth at 30 to 300 uM after 120 hr by microplate photometric analysis. It counts as functional, organism-based. Particulars: Paraphomopsis obscurans. The procedure, abridged:
as §3

The test system of experiment [13] is Botrytis cinerea. The experiment is described as follows: Stimulation of Botryotinia fuckeliana growth at 30 to 300 uM after 48 hr by microplate photometric analysis. Type of experiment: functional, organism-based. A digest of the protocol:
as §1

Experiment [14] concerns Colletotrichum gloeosporioides. The experiment is described as follows: Stimulation of Colletotrichum gloeosporioides growth at 30 to 300 uM after 48 hr by microplate photometric analysis. Type of experiment: functional, organism-based. The procedure, abridged: as §4
Experiment [15] relates to Diaporthe ampelina. The experiment is described as follows: Stimulation of Diaporthe ampelina growth at 30 to 300 uM after 120 hr by microplate photometric analysis. It counts as functional, organism-based. The procedure, abridged: as §2
The test system of experiment [16] is Colletotrichum acutatum. The experiment is described as follows: Stimulation of Colletotrichum acutatum growth at 30 uM after 48 hr by microplate photometric analysis. It counts as functional. A digest of the protocol: as §1
The subject of experiment [17] is Phomopsis obscurans. The experiment is described as follows: Antifungal activity against Phomopsis obscurans assessed as growth inhibition at 30 to 300 uM after 120 hr by microplate photometric analysis. It counts as functional, organism-based. Particulars: Paraphomopsis obscurans. The procedure, abridged:
as §3

The subject of experiment [18] is Diaporthe ampelina. The experiment is described as follows: Antifungal activity against Diaporthe ampelina assessed as growth inhibition at 300 uM after 120 hr by microplate photometric analysis. The conditions noted are these: read-out: GI. Type of experiment: functional. A digest of the protocol:
as §3

Experiment [19] has as its system Colletotrichum gloeosporioides. The experiment is described as follows: Antifungal activity against Colletotrichum gloeosporioides assessed as growth inhibition at 300 uM after 48 hr by microplate photometric analysis. It counts as functional. The conditions noted are these: read-out: GI. A digest of the protocol:
as §1

In another experiment the test system is Fusarium solani. The experiment is described as follows: Fungistatic activity against Fusarium solani assessed as growth inhibition. It counts as functional, organism-based.
The test system of experiment [20] is Diaporthe ampelina. The experiment is described as follows: Antifungal activity against Diaporthe ampelina assessed as growth inhibition at 30 to 300 uM after 120 hr by microplate photometric analysis. It counts as functional, organism-based. The procedure, abridged: as §3
Experiment [21] concerns Fusarium oxysporum. The experiment is described as follows: Stimulation of Fusarium oxysporum growth at 30 uM after 48 hr by microplate photometric analysis. It counts as functional, organism-based. The procedure, abridged: as §4
Experiment [22] deals with Colletotrichum fragariae. The experiment is described as follows: Antifungal activity against Colletotrichum fragariae assessed as growth inhibition at 300 uM after 48 hr by microplate photometric analysis. Type of experiment: functional. The conditions noted are these: read-out: GI. The procedure, abridged: as §1

As for `Cn1c(CCCCCCc2ccc3c(c2)OCO3)cc(=O)c2ccccc21`, the “growth inhibition (GI)” value in the experiment with Colletotrichum fragariae [1], in the experiment on Botrytis cinerea [2] and in the experiment on Diaporthe ampelina [3] was “Active” throughout. Further, the inhibition of growth at 100 µM in [4] came to 67.7%. For the same compound, the inhibition of growth at 30 µM in the experiment on Phomopsis obscurans [5] came to 100%. The inhibition of growth at 300 µM in the experiment with Colletotrichum acutatum [6] amounted to 57%.
On to `CCCCCCCCCc1cc(=O)c2ccccc2[nH]1`, for which the “growth inhibition (GI)” value with Phomopsis obscurans [7] was “inactive”. In addition, in the experiment with Botrytis cinerea [8], the result was Active. Further, the inhibition of growth at 300 µM was 37% in the experiment on Fusarium oxysporum [9] and 50% in the experiment on Colletotrichum acutatum [6]. For the same compound, the “growth inhibition (GI)” value in the experiment with Colletotrichum fragariae [1] and in the experiment on Diaporthe ampelina [3] was “Active” each time. The inhibition of growth at 100 µM with Phomopsis obscurans [10] amounted to 100%.
Consider `O=c1cc(CCCCc2ccc3c(c2)OCO3)[nH]c2ccccc12`, for which the “growth inhibition (GI)” value in the experiment on Botrytis cinerea [11] and with Diaporthe ampelina [3] was “Active” in each case. In addition, the inhibition of growth at 30 µM with Phomopsis obscurans [5] is 100%.
Regarding `O=c1cc(O)c2ccccc2o1` [4-HYDROXYCOUMARINS], the result (in the experiment on Phomopsis obscurans [12]; in the experiment on Botrytis cinerea [13]; in [14]; in the experiment on Diaporthe ampelina [15]) was Active. Also, the Activity with Colletotrichum acutatum [16] is listed as 15%.
On to `CCCCNC(=O)n1c(NC(=O)OC)nc2ccccc21` [BENOMYL], for which the “growth inhibition (GI)” value in the experiment with Phomopsis obscurans [17] and in the experiment with Botrytis cinerea [2] was “Active” each time. Further, the inhibition of growth at 300 µM in the experiment on Diaporthe ampelina [18] was 57%; in the experiment with Fusarium oxysporum [9], 77%; in experiment [19], 66%; with Colletotrichum acutatum [6] it was 33%. Also, in the experiment on Colletotrichum fragariae [1], the “growth inhibition (GI)” value is 76%.
Usually IC50 stands for the concentration that gives 50% inhibition. For `COc1c2ccoc2cc2oc(=O)ccc12` [BERGAPTEN], the concentration for half-maximal inhibition (IC50) in the experiment on Fusarium solani turned out to be 27.7 µM. The result in experiment [14] was Active. Further, the inhibition of growth at 30 µM in the experiment with Phomopsis obscurans [5] worked out at 80%. In addition, in the experiment with Diaporthe ampelina [20], the “growth inhibition (GI)” value is “Active”. Moreover, the Activity with Colletotrichum acutatum [16] is 15%.
Take `O=C1C2CC=CCC2C(=O)N1SC(Cl)(Cl)Cl` (configuration not stated) [CAPTAN]: the “growth inhibition (GI)” value in the experiment with Phomopsis obscurans [17] and in the experiment with Diaporthe ampelina [20] was “Active” throughout. Also, in the experiment on Fusarium oxysporum [9], the inhibition of growth at 300 µM is 100%.
For the compound `Cn1c(-c2ccc3c(c2)OCO3)cc(=O)c2ccccc21` [GRAVEOLINE], the outcome in the experiment on Botrytis cinerea [8] and in the experiment on Diaporthe ampelina [15] was Active. In the experiment with Fusarium oxysporum [9], the inhibition of growth at 300 µM stood at 44%. Moreover, the “growth inhibition (GI)” value in the experiment with Colletotrichum fragariae [1] is “Active”. Also, the inhibition of growth at 100 µM in the experiment with Phomopsis obscurans [10] turned out to be 100%.
As for `COc1ccc2ccc(=O)oc2c1` [HERNIARIN], the result (in the experiment with Fusarium oxysporum [21]; in the experiment with Botrytis cinerea [8]; in experiment [14]; with Diaporthe ampelina [15]) was Active. For the same compound, the inhibition of growth at 300 µM with Colletotrichum fragariae [22] amounted to 21%. In the experiment on Botrytis cinerea [11], the “growth inhibition (GI)” value was “Active”. The same compound displayed an Activity in the experiment with Colletotrichum acutatum [16] of 15%.
As to `COc1cc2nc3occc3c(OC)c2cc1OC` [KOKUSAGININE], the results for the inhibition of growth at 300 µM (in the experiment with Phomopsis obscurans [7]; in [19]) were 100% and 50%, respectively. For the same compound, the “growth inhibition (GI)” value with Colletotrichum fragariae [1] and with Diaporthe ampelina [3] was “Active” each time. Besides, in the experiment on Phomopsis obscurans [5], the inhibition of growth at 30 µM turned out to be 80%.
Take `COc1c2occc2cc2ccc(=O)oc12` [METHOXSALEN]: the inhibition of growth at 300 µM in the experiment on Phomopsis obscurans [7] was 100%; in the experiment with Colletotrichum fragariae [22], 29%; in the experiment with Fusarium oxysporum [9], 50%. The “growth inhibition (GI)” value in the experiment on Botrytis cinerea [11] and in the experiment with Diaporthe ampelina [20] was “Active” in each case. For the same compound, in the experiment with Fusarium solani, the IC50 was determined as 125 µM. The outcome in experiment [14] was Active. Further, the inhibition of growth at 30 µM in the experiment with Phomopsis obscurans [5] was found to be 80%. Moreover, the Activity with Colletotrichum acutatum [16] is 15%.
As to `O=c1ccc2ccc(O)cc2o1` [UMBELLIFERONE], the outcome (in the experiment on Phomopsis obscurans [12]; with Botrytis cinerea [13]; in experiment [14]; in the experiment with Diaporthe ampelina [15]) was Active. This compound also displayed an Activity with Colletotrichum acutatum [16] of 15%.
